The values that follow come from article PMC2818593 (Cancer prevention research (Philadelphia, Pa.), 2010).

Values joined by “and” are separate entries in the source; they are usually repeats but may differ in a detail not shown here. Equal entries are not always repeated. Where two headings read alike, the source gives them in different places. A value given as a limit tells only on which side of the number the result lay.

In one series the test system is H4IIE cells. Briefly: GSH levels in H4IIE rat hepatoma cells. The series is classed as cell-based. The note with it: 24 h. An outline of the steps:
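H4IIE rat hepatoma cells grown in MEM with 10% heat-inactivated FBS, non-essential amino acids and 1 mM pyruvate at 37 °C, 5% CO2. 3 × 10^6 cells exposed 24 h to 10–160 µM test compound (DMSO 0.5% final as control), then lysed in pH 7.0 phosphate/EDTA. Total GSH measured by enzymatic recycling on 1 µg protein (Bradford), expressed as fold over control. Two-sided tests, p < 0.05.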

For series [1], the system named is quinone reductase-1 (QR-1). The series can be described thus: QR-1 activity in rat tissues after dietary ILG. It is filed as in vivo.
Series [2] concerns glutathione S-transferase (GST). The series can be described thus: GST activity in rat tissues after dietary ILG. The note with it: 10.0 g/kg diet; liver, colon, mammary gland. It is filed as in vivo.
Series [3] has as its system QR-1 activity in mouse Hepa 1c1c7 cells. The note with it: cited from earlier work.
Series [4] has as its system carcinogen-treated mouse mammary organ culture. Conditions: at 10 µg/mL; cited from earlier work.
Series [5] relates to DMBA-induced mammary tumors. Briefly: DMBA-induced mammary carcinogenesis in rats. It is filed as in vivo.
Series [6] relates to DMBA-induced mammary tumors. The note with it: preliminary study, 5.0 g/kg diet, cited from earlier work.
Series [7] can be described thus: Quantification of ILG in rat plasma and tissues by LC-MS-MS. It is filed as in vivo.
A further series has as its system GSH. Briefly: GSH level in rat tissues after dietary ILG. It is filed as in vivo. Conditions: 10.0 g/kg diet; liver, colon, mammary gland.
Series [8] in a line: Metabolism of ILG in the rat. The series is classed as in vivo. The note with it: rat plasma after administration of ILG.

Consider `O=c1cc(-c2ccc(Br)cc2)oc2ccccc12` [4'-Bromoflavone, reference compound], for which, in the series on H4IIE cells (H4IIE cells, 10 µM, positive control), the GSH levels entry was “significant increase in GSH levels”.

In the case of `O=C(/C=C/c1ccc(O)cc1)c1ccc(O)cc1O` [ILG, 2′,4′,4-trihydroxychalcone], the QR-1 activity result in series [1] (colon, end of in vivo study) is listed as “significantly elevated”; in [1] (liver or mammary gland tissues) it was “no significant induction”. Besides, in the series with H4IIE cells (rat hepatoma cells), the “dose giving significant increase of total GSH” value is reported as at least 80 µM. The GST activity result in series [2] is “significantly elevated only in the liver”. Moreover, in [3], the “CD, induction of QR-1 activity” value is given as 2 µM. In addition, the “inhibition in carcinogen-treated mouse mammary organ culture assay” value in series [4] is 76%. Moreover, the tumor latency result is reported as “increased tumor latency” in [5] (7.5 and 10 g/kg diet during the entire study); “increased tumor latency” in series [6] (one week prior and one week after DMBA). Also, in series [5] (7.5 and 10 g/kg diet, after 84 days), the “overall tumor incidence and multiplicity” value is “increased the overall tumor incidence and multiplicity”. Further, in series [5] (between the different groups, 7.5 and 10 g/kg diet), the body weight result is “no significant differences in body weight”. In [6] (after 120 days), the “incidence of mammary tumors” value is given as “little effect on the incidence of mammary tumors”. Besides, in series [6], the adverse effects result is recorded as “no adverse effects were detected”. For the same compound, the “Concentration of ILG in liver tissue” value in series [7] (7.50 g/kg diet + DMBA) amounted to 2.56 ± 0.96 µg/g tissue; in series [7] (10.0 g/kg diet), 3.25 ± 1.38 µg/g tissue; in series [7] (10.0 g/kg diet + DMBA), 4.71 ± 1.64 µg/g tissue. The “Concentration of ILG in mammary tissue” value is on record as 0.044 ± 0.014 µg/g tissue in series [7] (7.50 g/kg diet + DMBA), 0.094 ± 0.043 µg/g tissue in [7] (10.0 g/kg diet) and 0.084 ± 0.040 µg/g tissue in [7] (10.0 g/kg diet + DMBA). Further, the “Concentration of ILG in plasma” value is 57.81 ± 19.65 ng/mL and 57.8 ± 19.6 ng/mL in series [7] (7.50 g/kg diet + DMBA); 142.2 ± 35.9 ng/mL in [7] (10.0 g/kg diet); 134.6 ± 47.2 ng/mL in [7] (10.0 g/kg diet + DMBA). In the series with GSH, the GSH levels result is on record as “significantly elevated only in the liver”.

Consider `O=C(/C=C/c1ccc(O)cc1)c1ccc(O[C@@H]2O[C@H](C(=O)O)[C@@H](O)[C@H](O)[C@H]2O)cc1O` [MG5, 4′-glucuronosylisoliquiritigenin], for which the “relative abundance among the five glucuronides” value in series [8] was “most abundant”.
